Laboratory results: ChEMBL document CHEMBL4028856, “Discovery of Small Molecules Targeting the Synergy of Cardiac Transcription Factors GATA4 and NKX2-5” (J Med Chem, 2017)
Calls of active or inactive are those of the source. The rule behind the calls is not given here.

Key:
[1] = target: Hydroxycarboxylic acid receptor 2 (Homo sapiens) (UniProt Q8TDS4); assay: Agonist activity at human GPR109A expressed in Chem-4 cells assessed as induction of calcium flux at 12.5 uM by fluorescence assay; type: functional, cell-based
Hydroxycarboxylic acid receptor 2 (Homo sapiens), sequence (Q8TDS4 whole entry): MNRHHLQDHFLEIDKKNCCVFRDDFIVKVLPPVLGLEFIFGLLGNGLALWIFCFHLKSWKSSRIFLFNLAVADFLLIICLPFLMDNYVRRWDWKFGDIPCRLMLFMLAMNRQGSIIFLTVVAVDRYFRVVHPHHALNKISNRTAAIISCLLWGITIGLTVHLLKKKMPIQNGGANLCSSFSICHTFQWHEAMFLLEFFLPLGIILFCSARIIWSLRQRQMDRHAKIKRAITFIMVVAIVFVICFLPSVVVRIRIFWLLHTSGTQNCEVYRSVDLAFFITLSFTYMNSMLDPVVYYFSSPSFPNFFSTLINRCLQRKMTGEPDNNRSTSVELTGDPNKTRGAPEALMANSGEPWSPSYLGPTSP
Method in brief: (§1)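 GPCR profiling panel of cell-based functional assays covering 165 GPCRs; agonist mode tested at 12.5 μM and antagonist mode at 10 μM, in duplicate.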

[2] = target: GATA4/NKX2-5 (Mus musculus) (UniProt Q08369+P42582); assay: Inhibition of mouse GATA4/FLAG-tagged NKX2-5 interaction expressed in African green monkey COS-1 cells at 100 uM by coimmunoprecipitation method; type: cell-based
Method in brief: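 FLAG-NKX2-5 and GATA4 lysates from COS-1 cells incubated overnight at 4 °C with anti-FLAG agarose in Tris/NaCl/Triton lysis buffer with protease/phosphatase inhibitors; beads washed thrice, eluted by boiling, SDS-PAGE, immunoblotted for GATA4 and NKX2-5, ECL detection.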

[3] = target: T1, GATA4/NKX2-5 (Rattus norvegicus) (UniProt P46152+O35767); assay: Inhibition of GATA4/NKX2-5 interaction in neonatal rat ventricular cardiomyocytes assessed as decrease in endothelin-1 induced mRNA level of ANP at 10 uM preincubated for 1 hr followed by endothelin-1 addition measured after 23 hrs by real-time PCR analysis
Method in brief: (§2)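 Neonatal rat ventricular myocytes (2–4-day-old Sprague-Dawley or Wistar), preplated, seeded on 6-well plates, moved to complete serum-free medium next day and cultured 24 h. Compounds (10–100 μM) added 1 h before 100 nM endothelin-1 or none; ANP and BNP mRNA quantified by RT-PCR at 24 h, normalized to 18S RNA, relative to vehicle; mean ± SD, n = 3–6.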

[4] = target: Cannabinoid receptor 2 (Homo sapiens) (UniProt P34972); assay: Antagonist activity at human CB2 receptor expressed in rat hematopoietic Chem-4 cells assessed as inhibition of CP55940 induced calcium flux at 10 uM by fluorescence assay; type: functional, cell-based; method in brief: as §1
Cannabinoid receptor 2 (Homo sapiens), sequence (P34972 whole entry): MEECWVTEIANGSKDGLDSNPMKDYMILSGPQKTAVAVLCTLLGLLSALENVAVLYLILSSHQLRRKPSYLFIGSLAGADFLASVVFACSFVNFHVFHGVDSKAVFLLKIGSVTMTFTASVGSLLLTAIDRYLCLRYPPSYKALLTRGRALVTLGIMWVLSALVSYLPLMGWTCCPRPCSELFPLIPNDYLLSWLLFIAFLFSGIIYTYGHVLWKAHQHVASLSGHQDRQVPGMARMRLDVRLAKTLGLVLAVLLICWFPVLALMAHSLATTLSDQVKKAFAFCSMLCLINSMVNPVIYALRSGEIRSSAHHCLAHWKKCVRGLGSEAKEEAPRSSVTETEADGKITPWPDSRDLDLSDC

[5] = target: Glycogen synthase kinase-3 beta (Homo sapiens) (UniProt P49841); assay: Inhibition of human GSK3-beta at 30 uM
Glycogen synthase kinase-3 beta (Homo sapiens), sequence (P49841 whole entry, looked up): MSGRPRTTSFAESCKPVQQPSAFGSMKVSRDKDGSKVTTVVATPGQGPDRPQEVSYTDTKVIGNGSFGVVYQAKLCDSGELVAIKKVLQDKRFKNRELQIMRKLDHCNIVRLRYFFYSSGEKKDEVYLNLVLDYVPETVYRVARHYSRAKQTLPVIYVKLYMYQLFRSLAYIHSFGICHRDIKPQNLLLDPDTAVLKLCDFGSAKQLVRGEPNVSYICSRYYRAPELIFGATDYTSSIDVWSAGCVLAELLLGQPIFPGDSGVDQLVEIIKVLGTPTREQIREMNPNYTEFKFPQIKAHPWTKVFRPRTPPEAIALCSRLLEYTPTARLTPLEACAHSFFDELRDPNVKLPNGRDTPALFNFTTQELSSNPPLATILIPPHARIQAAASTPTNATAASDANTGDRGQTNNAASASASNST
Method in brief: (§3)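 48-kinase profiling panel; compounds tested at 30 μM in duplicate.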

Homo sapiens = species on record: Homo sapiens; assay: Inhibition of human PKA at 30 uM; method in brief: as §3
[6] = target: Transcription factor GATA-4 (Rattus norvegicus) (UniProt P46152); assay: Inhibition of binding of GATA4 to [32P]-double stranded oligonucleotide in neonatal rat ventricular cardiomyocytes at 50 uM measured after 24 hrs by EMSA method
Transcription factor GATA-4 (Rattus norvegicus), sequence (P46152 whole entry): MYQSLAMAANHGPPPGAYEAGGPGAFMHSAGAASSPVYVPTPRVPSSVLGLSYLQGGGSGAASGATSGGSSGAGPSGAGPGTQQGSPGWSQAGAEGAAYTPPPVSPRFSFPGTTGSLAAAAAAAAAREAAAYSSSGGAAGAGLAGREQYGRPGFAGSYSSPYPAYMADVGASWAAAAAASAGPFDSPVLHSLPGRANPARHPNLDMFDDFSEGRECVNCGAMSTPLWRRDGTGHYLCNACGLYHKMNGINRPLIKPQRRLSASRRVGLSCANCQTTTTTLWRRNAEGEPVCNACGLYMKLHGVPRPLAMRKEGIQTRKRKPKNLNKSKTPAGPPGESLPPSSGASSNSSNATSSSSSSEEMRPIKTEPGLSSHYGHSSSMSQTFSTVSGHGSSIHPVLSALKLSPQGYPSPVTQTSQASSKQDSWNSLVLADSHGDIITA
Method in brief: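 Neonatal rat cardiomyocytes treated 24 h with 50 μM; nuclear extracts incubated 20 min with [α-32P]dCTP Klenow-labeled GATA4- or NKX2-5-site oligonucleotide in HEPES/NaCl/KCl/MgCl2 buffer with poly(dI-dC); 5% native PAGE, phosphorimager; supershift with anti-GATA4/NKX2-5; relative to vehicle, mean ± SD, n = 3–5.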

[7] = Induction of aggregation of compound at 3 to 30 uM by nephalometric method
[8] = target: Epidermal growth factor receptor (Homo sapiens) (UniProt P00533); assay: Inhibition of human EGFR at 30 uM; method in brief: as §3
Epidermal growth factor receptor (Homo sapiens), sequence (P00533 whole entry): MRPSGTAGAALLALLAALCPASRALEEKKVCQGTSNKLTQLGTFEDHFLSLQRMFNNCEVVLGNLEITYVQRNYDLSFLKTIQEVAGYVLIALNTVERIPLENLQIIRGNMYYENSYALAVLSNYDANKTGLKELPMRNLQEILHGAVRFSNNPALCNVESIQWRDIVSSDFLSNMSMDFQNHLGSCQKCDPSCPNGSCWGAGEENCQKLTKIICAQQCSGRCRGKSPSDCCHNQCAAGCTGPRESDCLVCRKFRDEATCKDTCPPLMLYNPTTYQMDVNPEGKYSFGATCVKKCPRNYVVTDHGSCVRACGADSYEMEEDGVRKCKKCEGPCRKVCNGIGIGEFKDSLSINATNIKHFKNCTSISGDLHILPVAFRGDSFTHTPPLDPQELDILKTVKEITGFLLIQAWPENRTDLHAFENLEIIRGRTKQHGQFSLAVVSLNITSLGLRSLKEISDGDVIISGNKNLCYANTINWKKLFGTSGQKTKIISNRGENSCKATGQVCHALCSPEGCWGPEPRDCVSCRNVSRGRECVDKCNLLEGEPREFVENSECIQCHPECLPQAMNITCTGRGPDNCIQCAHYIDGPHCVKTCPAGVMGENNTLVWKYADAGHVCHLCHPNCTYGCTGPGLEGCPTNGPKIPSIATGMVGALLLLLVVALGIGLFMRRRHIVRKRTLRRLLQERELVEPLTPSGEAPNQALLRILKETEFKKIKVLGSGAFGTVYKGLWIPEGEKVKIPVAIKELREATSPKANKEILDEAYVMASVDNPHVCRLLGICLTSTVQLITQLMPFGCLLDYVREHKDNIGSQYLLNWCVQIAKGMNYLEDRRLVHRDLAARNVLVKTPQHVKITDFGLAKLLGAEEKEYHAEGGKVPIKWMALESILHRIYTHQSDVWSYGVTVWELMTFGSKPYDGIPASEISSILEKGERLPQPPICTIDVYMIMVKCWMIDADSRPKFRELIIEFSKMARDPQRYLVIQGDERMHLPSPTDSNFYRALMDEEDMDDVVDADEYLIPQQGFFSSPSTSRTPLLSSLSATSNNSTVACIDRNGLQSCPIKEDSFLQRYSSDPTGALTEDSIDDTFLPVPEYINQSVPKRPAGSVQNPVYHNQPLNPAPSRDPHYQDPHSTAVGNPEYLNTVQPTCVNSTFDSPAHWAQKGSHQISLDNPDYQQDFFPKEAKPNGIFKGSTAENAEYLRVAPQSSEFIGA

[9] = Induction of apoptosis in endothelin-1 induced neonatal rat ventricular cardiomyocytes at 50 uM measured after 24 hrs by TUNEL assay; type: cell-based; settings: cardiac muscle cell
Method in brief: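 Neonatal rat cardiomyocytes on 8-well chamber slides treated 24 h at 50 μM; apoptotic cells detected by TUNEL with peroxidase in situ kit.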

[10] = target: Rho-associated protein kinase 1 (Homo sapiens) (UniProt Q13464); assay: Inhibition of human ROCK1 at 30 uM; method in brief: as §3
[11] = target: T1, GATA4/NKX2-5 (Rattus norvegicus); assay: Inhibition of GATA4/NKX2-5 interaction in neonatal rat ventricular cardiomyocytes assessed as decrease in endothelin-1 induced mRNA level of BNP at 10 uM preincubated for 1 hr followed by endothelin-1 addition measured after 23 hrs by real-time PCR analysis; method in brief: as §2
[12] = target: Transcription factor GATA-4 (Mus musculus) (UniProt Q08369); assay: Inhibition of mouse GATA4-driven transactivation of luciferase reporter construct containing BNP minimal promoter expressed in African green monkey COS-1 cells after 30 hrs by luminometer; type: cell-based
Transcription factor GATA-4 (Mus musculus), sequence (Q08369 whole entry): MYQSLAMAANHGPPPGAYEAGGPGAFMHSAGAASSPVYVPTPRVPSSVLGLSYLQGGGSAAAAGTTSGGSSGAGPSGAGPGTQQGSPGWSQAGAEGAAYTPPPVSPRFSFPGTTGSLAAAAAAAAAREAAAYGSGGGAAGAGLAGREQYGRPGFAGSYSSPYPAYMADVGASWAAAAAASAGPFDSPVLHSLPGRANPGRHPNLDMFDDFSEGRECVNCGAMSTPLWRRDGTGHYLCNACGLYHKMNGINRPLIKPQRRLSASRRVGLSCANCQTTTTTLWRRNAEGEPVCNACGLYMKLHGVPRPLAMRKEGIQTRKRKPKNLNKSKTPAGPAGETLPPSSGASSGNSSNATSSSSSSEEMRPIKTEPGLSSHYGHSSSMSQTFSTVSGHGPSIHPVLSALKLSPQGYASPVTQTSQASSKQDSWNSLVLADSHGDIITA
Method in brief: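 COS-1 cells co-transfected with firefly luciferase driven by BNP minimal or −90 bp BNP promoter, Renilla pRL-TKd238, and pMT2-GATA4 or empty pMT2. Compounds added 6 h post-transfection in 0.1% DMSO, refreshed with medium at 24 h; lysis at 30 h; dual-luciferase, firefly/Renilla normalized to vehicle; triplicate wells.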

[13] = Drug metabolism in mouse embryonic stem cells assessed as formation of N-[4-(Ethylamino)phenyl]-5-methyl-3-phenylisoxazole-4-carboxamide at 3 to 5 uM measured after 10 days by HPLC/MS method; type: ADME, cell-based; settings: embryonic stem cell, 240 h
Method in brief: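 Mouse embryonic stem cells exposed 5 and 10 days to 3 or 5 μM, with DMSO and EB differentiation medium blanks. Medium extracted with chloroform; cells pelleted, saline-washed twice, sonicated in chloroform. UPLC-ESI(+)-QTOF/MS, BEH C18, 0.1% formic acid water/acetonitrile gradient 7–80% B over 5 min, 0.6 mL/min, 40 °C.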

[14] = target: Parathyroid hormone 2 receptor (Homo sapiens) (UniProt P49190); assay: Agonist activity at human PTH2 receptor expressed in Chem-1 cells assessed as induction of calcium flux at 12.5 uM by fluorescence assay; type: functional, cell-based; method in brief: as §1
Parathyroid hormone 2 receptor (Homo sapiens), sequence (P49190 whole entry): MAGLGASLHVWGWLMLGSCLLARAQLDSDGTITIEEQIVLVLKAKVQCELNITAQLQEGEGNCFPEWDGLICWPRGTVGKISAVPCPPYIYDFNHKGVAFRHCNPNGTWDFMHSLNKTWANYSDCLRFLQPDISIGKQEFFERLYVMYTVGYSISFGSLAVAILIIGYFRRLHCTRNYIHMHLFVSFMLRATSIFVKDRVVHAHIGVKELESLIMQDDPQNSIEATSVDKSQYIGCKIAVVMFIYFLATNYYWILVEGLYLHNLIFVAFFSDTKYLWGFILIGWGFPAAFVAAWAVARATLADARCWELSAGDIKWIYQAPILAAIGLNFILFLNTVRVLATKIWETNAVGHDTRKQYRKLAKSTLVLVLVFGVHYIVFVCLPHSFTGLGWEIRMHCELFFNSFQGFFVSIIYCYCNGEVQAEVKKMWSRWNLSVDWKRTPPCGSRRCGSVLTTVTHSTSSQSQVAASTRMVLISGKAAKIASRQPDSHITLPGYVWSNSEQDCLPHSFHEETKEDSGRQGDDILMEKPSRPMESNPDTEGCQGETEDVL

[15] = target: Parathyroid hormone 2 receptor (Homo sapiens) (UniProt P49190); assay: Antagonist activity at human PTH2 receptor expressed in rat Chem-1 cells assessed as inhibition of TIP-39 induced calcium flux at 10 uM by fluorescence assay; type: functional, cell-based; method in brief: as §1
[16] = target: Transcription factor GATA-4 (Mus musculus) (UniProt Q08369); assay: Inhibition of binding of mouse GATA4 to [32P]-double stranded oligonucleotide expressed in African green monkey COS-1 cells at 50 uM preincubated for 10 mins followed by [32P]-double stranded oligonucleotide addition measured after 20 mins by EMSA method; type: cell-based
Method in brief: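 Nuclear extracts from COS-1 cells transfected with pMT2-GATA4 or pMT2-NKX2-5 (harvested 48 h) preincubated 10 min with 50 μM compound, then 20 min with 32P-labeled GATA4- or NKX2-5-site probe; native 5% PAGE, phosphorimager quantitation; antibody supershift controls; mean ± SD, n = 3–5.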

[17] = target: T1, GATA4/NKX2-5 (Rattus norvegicus); assay: Inhibition of GATA4/NKX2-5 interaction in neonatal rat ventricular cardiomyocytes assessed as decrease in basal mRNA level of BNP at 10 uM after 24 hrs by real-time PCR analysis; method in brief: as §2
[18] = Induction of necrosis in endothelin-1 induced neonatal rat ventricular cardiomyocytes assessed as release of adenylate kinase at 50 uM measured after 24 hrs by bioluminescence assay; type: cell-based; settings: cardiac muscle cell
Method in brief: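 Neonatal rat cardiomyocytes treated 24 h at 50 μM; adenylate kinase released into medium measured by ToxiLight bioluminescence on a luminometer; relative to vehicle, mean ± SD, n = 3.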

[19] = target: T1, GATA4/NKX2-5 (Rattus norvegicus); assay: Inhibition of GATA4/NKX2-5 interaction in neonatal rat ventricular cardiomyocyte hypertrophy model assessed as decrease in mechanical stretching-induced cell surface area at 10 uM after 48 hrs by alpha-actinin/phalloidin/DAPI staining-based fluorescence microscopic method
Method in brief: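 Neonatal rat ventricular myocytes seeded at 10^6/well on collagen I flexible plates, cultured 48 h, then given 10 μM in serum-free medium under equibiaxial cyclic stretch (0.5 Hz, 10–20%) 48 h; nonstretched controls. Fixed, stained α-actinin/phalloidin/DAPI; α-actinin+ cell area (>200 cells/specimen) normalized to untreated nonstretched; three experiments, mean ± SEM.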

CCN(CC)c1ccc(NC(=O)c2c(-c3ccccc3)noc2C)cc1
Activity [1]: inactive
inhibition [2]: Active
inhibition [3]: 32%
inhibition [4]: 91.8%
inhibition [5]: inactive
inhibition (Homo sapiens): inactive
inhibition [6]: 29%
Activity [7]: inactive
inhibition [8]: 54%
Activity [9]: Non-Toxic
inhibition [10]: inactive
inhibition [11]: 68%
inhibition [12]: Active
Drug metabolism [13]: Metabolite_Detected
Activity [14]: inactive
inhibition [15]: 59.5%
inhibition [16]: inactive
inhibition [17]: 75%
Activity [18]: Non-Toxic
inhibition [19]: Active
